Laboratory results reported in PubChem BioAssay.
Unmarked numbers belong to inactive results. Inconclusive results are not listed. Calls of active or inactive are those of the source.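 Rule for the calls, unless noted: active = inhibition over a set limit, the all-compound mean plus 3 SD, in both replicate runs; inconclusive = over that limit in just one replicate run; inactive = at or under that limit in both runs.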

How the values were obtained:
[1] = S. cerevisiae growth inhibition in permissive medium (OD615), pilot counter-assay for S. cerevisiae lifespan shortening project, permissive growth control (AID 705;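 active = growth inhibition above 25% in both replicates, a cutoff set 3 SD above the mean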); details: OD615, 24 h, at 10 µM, active compounds read high
Summary of the method: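 System: Engineered DeaD yeast | Buffer or medium: SC raffinose/galactose permissive medium | Doses: 10 µM single dose, 0.25% DMSO | Times: 24 h exposure, 30 °C | Measured by: OD615 turbidity read | Read-out: Yeast growth inhibition indicated by reduced 24 h OD615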

[2] = S. cerevisiae growth inhibition in restrictive medium, OD615, pilot screen, restrictive growth control, yeast lifespan reduction project (AID 706;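 active = growth inhibition above a set limit, 3 SD over mean compound inhibition, in both replicates, cut at about 43% in these data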;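 note: modified DeaD lifespan yeast strain shifted to restrictive glucose medium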); details: OD615, 48 h, at 10 µM, active compounds read high
Summary of the method: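 Assay system: engineered S. cerevisiae DeaD strain; Buffer or medium: CSMM-D glucose medium; Dosing: 10 µM compound, 0.25% DMSO; Times: cell pre-growth 4 h, compound exposure 48 h, 30 °C; Detection: absorbance (optical density) measured at 615 nm.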

[3] = doxorubicin toxicity protection in MRP-1 cells – H69AR cells, CellTiter-Glo, duplicate, MRP-1 activator project, pilot screen (AID 807;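 active = viability increase at or above a cutoff of the median across tested compounds plus 3 SD, cut at about 8.5% in these data, passing the limit was not always enough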;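 note: compound pretreatment 18-22 h then 72 h combined with doxorubicin; 0% = doxorubicin alone and 100% = vehicle without doxorubicin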); details: H69AR viability with doxorubicin, CellTiter-Glo luminescence; at 10 µM; active compounds read high
[4] = viability of HCT116 without oncogenic beta-catenin – human colon tumor cells, pilot screen (AID 823;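 active = cell viability at or below a set limit in both duplicate runs, the limit being the all-compound median minus 4 SD, cut at about 23% in these data, passing the limit was not always enough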;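 note: 0% = wells killed by 20 µM Hyamine and 100% = untreated DMSO cell wells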); details: HCT116 beta-catenin knockout viability, CellTiter-Glo, 60 h; at 10 µM; active compounds read low
[5] = viability of PTEN-null HCT116 cells – cell-based, HCT116 clonal line, CellTiter-Glo, pilot screen (AID 824;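 active = viability at or below 27.92% in each of two runs, the all-compound median minus 4 SD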;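 note: 0% = 20 µM Hyamine control and 100% = vehicle cell control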); details: HCT116 PTEN-deleted viability, 60 h, at 10 µM, active compounds read low
[6] = RAM pathway blockade in budding yeast – dse1pr::URA3 reporter, 5-FOA selection, pilot screen (AID 869);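 note: 0% = DMSO wells with no growth and 100% = 10 µM 1-NA-PP1 with full growth; RAM network block rescues cells from 5-FOA so hits raise OD615 growth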; details: S. cerevisiae dse1pr::URA3 5-FOA growth, OD615, 2 d; at 10 µM; active compounds read high; strain carries analog-sensitive mutant Cbk1 kinase
[7] = RAM signaling pathway blockade in yeast – S. cerevisiae, Pdr1DBD-CYC8 efflux-inhibited sensitized strain, primary screen (AID 1298;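 active = RAM network inhibition above 8.4% in each of two replicates, 3 SD over the compound average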;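 note: 0% = DMSO untreated cells without growth and 100% = 10 µM 1-NA-PP1 full growth; higher means more yeast growth rescued from 5-FOA killing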); details: S. cerevisiae cbk1-as DSE1-URA3 strain, 5-FOA growth OD615, 2 d; at 50 µM; active compounds read high

| SMILES | growth inhibition [1] [%] | growth inhibition [2] [%] | viability increase [3] | viability [4] [%] | viability [5] [%] | inhibition [6] [%] | RAM network inhibition [7] [%] |
| --- | --- | --- | --- | --- | --- | --- | --- |
| CCC(C)C1C(C#N)=C(N)OC2=C1C(=O)CC(C)(C)C2 (centres undefined) | -10.1 | -15.1 | -3.48% | 103 | 86.5 | 1.31 | 6.21 |
| CCOC(=O)N1CCN(C(=O)CSc2nnc(Cn3c(=O)sc4ccccc43)n2C)CC1 | -12.9 | -13 | -2.25% | 98.4 | 95.8 | 1.69 | 1.9 |
| CCOC(=O)c1c(C)c(C(=O)O)n(C)c1C | -12.4 | -19.7 | 0.64% | 99.5 | 94.6 | 2.54 | 2.91 |
| O=P(O)(CN1CCCCC1)C1CCCCC1O (centres undefined) | -11.2 | -3.29 | -1.71% | 105 | 104 | 0.06 | 1.57 |
| CCC(C)Sc1nc2c(c(=O)n1C)SC(C)C2 (centres undefined) | -11.3 | 7.98 | -0.66% | 91.6 | 91.8 | 2.51 | 4.01 |
| CNc1nc(C)nc(-c2ccccc2O)n1 | -3.62 | 7.31 | -0.19% | 98.5 | 92.8 | 0.84 | 4.49 |
| CCN1CCN(C(=O)C2CCN(Cc3nc(-c4ccc(Cl)cc4)oc3C)CC2)CC1 | -10.7 | -25 | -2.66% | 85.8 | 79.7 | 2.88 | 2.86 |
| COc1ccc(OC)c2sc(NC(=O)C3COc4ccccc4O3)nc12 (centres undefined) | -19.7 | -10.6 | -3.63% | 101 | 95.6 | -0.125 | 2.87 |
| CCOC(=O)N1CCC(NC(=O)c2cc3ccccn3n2)CC1 | 1.83 | 1.79 | 0.34% | 97.5 | 101 | 1.8 | 0.26 |
| CC(CCc1ccco1)NC(=O)c1cc2c(-c3ccccc3F)nn(C)c2s1 (centres undefined) | -0.025 | 5.7 | 1.04% | 83.3 | 78.7 | 1.15 | -0.15 |
| CCOC(=O)C(C(=O)Nc1ccccc1)C1CCCCC1 (centres undefined) | -7.22 | 1.79 | -5.02% | 86.1 | 86.7 | -0.18 | 3.67 |
| O=C(CN1CCN(c2ncccn2)CC1)N1CCN(C(c2ccccc2)c2ccccc2)CC1 | -1.1 | -2.38 | -3.26% | 84.8 | 85 | 1.64 | 0.61 |
| Cc1sc2nc(CSc3nnc(Cc4cccs4)n3C3CCCCC3)[nH]c(=O)c2c1C | 10.9 | 27.6 | 3.27% | 92.8 | 90 | 3.25 | 4.25 |
| CCCC(=O)NC(C)c1nc2ccccc2n1C(C)C (centres undefined) | -10.7 | -16.6 | 0.47% | 97.5 | 91.2 | 0.475 | 2.52 |
| Cc1cc(C)c(OCC(=O)Nc2cccc(NC(=O)c3ccco3)c2)c(Br)c1 | -3.62 | 4.23 | -3.03% | 56.1 | 60.8 | 0.45 | 3.46 |
| CC1CCCCN1C(=O)c1ccc(S(=O)(=O)N2CCCCC2C)cc1 (centres undefined) | -5.29 | -15.2 | -2.45% | 96.7 | 95.6 | 1.99 | 2.28 |
| COc1ccc(CCNC(=O)CCS(=O)(=O)c2cccc3nsnc23)cc1OC | -10.1 | -13.1 | -2.17% | 96.4 | 97.5 | 0.45 | 3.1 |
| CCC(C)NC(=O)C(NS(=O)(=O)c1ccc2c(c1)c(=O)n(C)c(=O)n2C)c1ccccc1 (centres undefined) | -5.69 | -11.3 | -1.17% | 101 | 96.6 | 1.19 | 4.7 |
| COc1ccc(OC)c(CNC(=O)CCc2nc(-c3cccs3)no2)c1 | 2.87 | 11.3 | -2.92% | 98 | 93.4 | 1.71 | 2.56 |
| CCOc1ccc(C2CC(c3cccc(C)c3)n3nc(N)nc3N2)cc1 (centres undefined) | 2.79 | 11.8 | -0.49% | 91.7 | 83.2 | 1.02 | 2.03 |
| Cn1c(NC(=O)C2CCCC2)cc(=O)n(C)c1=O | 0.48 | -4.17 | -0.06% | 105 | 95.4 | 0.58 | -1.4 |
| O=C(CSc1nc2c(cnn2-c2ccc(F)cc2)c(=O)[nH]1)N1CCCCC1 | -8.1 | 7.12 | -3.71% | 91.7 | 84.7 | 2.99 | 1.77 |
| COc1ccccc1CNC(=O)c1cnc2sccn2c1=O | -5.31 | -12.4 | -2.45% | 107 | 90.3 | 2.37 | 2.72 |
| S=c1[nH]nc(CSc2nc3ccccc3s2)o1 | -1.19 | 16.7 | -4.34% | 93.8 | 99.1 | 0.95 | 0.83 |

| SMILES | growth inhibition [1] [%] | growth inhibition [2] [%] | viability increase [3] | viability [4] [%] | viability [5] [%] | inhibition [6] [%] | RAM network inhibition [7] [%] |
| --- | --- | --- | --- | --- | --- | --- | --- |
| Cc1ccc(Nc2cc(C)nc3nc(C)nn23)c(C)c1 | -9.53 | 8.84 | -3.9% | 95.1 | 96.9 | -0.02 | -0.78 |
| CCCCC(=O)Nc1ccc(Br)cc1C(=O)O | 5.08 | -10.9 | 0.11% | 89.9 | 97.8 | 1.95 | -1.59 |
| CCCCCCNS(=O)(=O)c1nc2nc(C)cc(C)n2n1 | -15.4 | -13.1 | 2.63% | 104 | 104 | 1.35 | 1.21 |
| CCOc1ccccc1NC(=O)CSc1nnc(-c2ccccn2)n1Cc1ccco1 | -4.62 | 11.5 | -1.92% | 96.9 | 98.5 | 0.955 | 3.98 |
| COc1ccc(OC)c2sc(NC(=O)c3ccc(S(=O)(=O)N(C)C)cc3)nc12 | -19.3 | -17.2 | -5.45% | 72.9 | 68.9 | 3.56 | 6.48 |
| Cc1cc(C)nc(SCC(=O)OCN2C(=O)c3ccccc3C2=O)n1 | -19.7 | -18.3 | -1.63% | 91.6 | 91.6 | 0.15 | 3.15 |
| O=C(COc1ccc(Cl)cc1)Nc1nnc(-c2ccc3c(c2)CCCC3)o1 | -12.6 | -12.9 | -1.94% | 101 | 96.5 | 3.45 | 1.21 |
| CC1CCN(C(=O)CSc2nnc(-c3ccco3)o2)CC1 | 0.09 | 6.93 | 0.32% | 106 | 102 | 2.54 | 1.64 |
| CCOC(=O)Cc1nnc(NC(=O)C(CC)Sc2nc(C)cc(=O)[nH]2)s1 (centres undefined) | 6.95 | 22.4 | -0.54% | 83.4 | 96.7 | 2.96 | 2.97 |
| Nc1nc(SCC(=O)N2CCCc3ccccc32)n(-c2ccccc2)n1 | -4.37 | 0.05 | -4.68% | 108 | 99.3 | 2.67 | 6.67 |
| Cc1nc2ccc(S(=O)(=O)NC(C(=O)N3CCn4c3nc3ccccc34)C(C)C)cc2s1 (centres undefined) | 0.9 | 8.13 | -1.67% | 102 | 97.2 | 1.02 | 5.83 |
| COc1ccc(-n2nnc3c(=O)n(CC(=O)N4CCC(C)CC4)cnc32)cc1 | 8.16 | 3.46 | -0.52% | 95.8 | 92.3 | 1.77 | 2.64 |
| OC(COc1ccccc1)Cn1cc(Br)cn1 (centres undefined) | -3.63 | -8.39 | -0.64% | 106 | 96.1 | 1.23 | 0.93 |
| CC1(C(=O)NCc2cccnc2)CCC(=O)N1CCc1ccccc1 (centres undefined) | 4.98 | 3.93 | -0.87% | 97 | 102 | 2.94 | 2.65 |
| COC(=O)c1ccc(N=c2sc(C(=O)OC)cc(=O)n2C)cc1 | -4.13 | -3.27 | -5.93% | 71.2 | 62.5 | 0.495 | 3.85 |
| O=C(Cn1c(=O)oc2cc(S(=O)(=O)N3CCCCCC3)ccc21)NC1CCCCCCC1 | -9.87 | -14.8 | -7.86% | 95.2 | 88.5 | 4.98 | 10.5 |
| CC1CCCCC1NC(=O)CCS(=O)(=O)c1cccc2nonc12 (centres undefined) | -0.105 | 2.68 | -2.34% | 98.9 | 102 | -0.06 | 0.88 |
| CCOc1ccccc1N1C(=O)c2cccnc2C1=O | -9.2 | 7.41 | -1.2% | 102 | 98.7 | 1.04 | 10.2 |
| NC(=O)C1CCN(C(=O)c2cnn(-c3ccccc3)c2NC(=O)c2ccco2)CC1 | -2.77 | 1.08 | -4.39% | 99.7 | 98.8 | 1.67 | 5.39 |
| CC(Sc1nnc(Cn2c(=O)sc3ccccc32)n1C)c1ccccc1 (centres undefined) | -3.63 | 15.1 | 0.33% | 92.8 | 96.3 | 1.69 | 11.7 |
| CC(C)=C(NC(=O)c1ccccc1)C(=O)NCCCC(=O)O | -7.54 | -18.8 | -0.03% | 100 | 103 | 1.5 | 2.34 |
| Oc1c(C(c2cccs2)N2CCN(c3ccc(F)cc3)CC2)sc2ncnn12 (centres undefined) | 0.78 | -6.24 | 13.4% (active) | 105 | 90.9 | 0.495 | 8.63 |
| COC(=O)c1ccc(-c2nc(-c3ccc(Br)o3)no2)cc1 | -14 | -20.4 | 3.93% | 103 | 87.4 | 2.63 | 1.84 |
